According to ChEMBL document CHEMBL3526048, “In vitro metabolism of rivoglitazone, a novel peroxisome proliferator-activated receptor γ agonist, in rat, monkey, and human liver microsomes and freshly isolated hepatocytes” (Drug Metab Dispos, 2011):

Tests used:
Cytochrome P450 2C19 [1] = target: T1, Cytochrome P450 2C19 (Homo sapiens, UniProt P33261); test: Activity of human CYP2C19 expressed in microsomes isolated from baculovirus infected insect cell assessed as enzyme-mediated compound formation treated with [14C]-rivoglitazone at 20 uM after 2 hrs by radio-HPLC/LC-MS/MS analysis in presence of NADPH-generating system; type: ADME
T1 sequence (P33261 whole entry): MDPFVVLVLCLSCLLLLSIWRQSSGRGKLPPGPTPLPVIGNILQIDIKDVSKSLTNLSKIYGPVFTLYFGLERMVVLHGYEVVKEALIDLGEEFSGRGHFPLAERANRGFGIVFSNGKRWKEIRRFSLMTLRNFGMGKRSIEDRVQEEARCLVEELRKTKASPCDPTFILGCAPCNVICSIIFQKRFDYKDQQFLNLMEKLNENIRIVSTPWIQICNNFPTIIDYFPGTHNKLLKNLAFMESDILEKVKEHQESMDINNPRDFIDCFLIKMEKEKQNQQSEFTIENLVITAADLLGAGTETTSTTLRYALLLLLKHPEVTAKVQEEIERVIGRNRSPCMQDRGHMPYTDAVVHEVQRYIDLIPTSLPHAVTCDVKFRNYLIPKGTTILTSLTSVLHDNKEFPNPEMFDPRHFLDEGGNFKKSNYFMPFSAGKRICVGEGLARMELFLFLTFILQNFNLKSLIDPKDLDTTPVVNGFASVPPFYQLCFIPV
In short: (§1)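 Baculovirus/insect-cell microsomes expressing single human CYPs, 1 mg/ml protein, with 50 mM potassium phosphate (pH 7.4) or 100 mM Tris-HCl (pH 7.5). NADPH-generating system: 2 mM NADP⁺, 20 mM glucose 6-phosphate, 2 units/ml G6PDH, 10 mM MgCl₂. [¹⁴C]rivoglitazone at 20 μM, 2 h at 37°C with shaking. Control used insect-cell control supersomes. Stopped with acetonitrile; supernatant concentrated under nitrogen; metabolites analysed by radio-HPLC, LC-MS and LC-MS/MS.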

Cytochrome P450 1A2 = target: T2, Cytochrome P450 1A2 (Homo sapiens, UniProt P05177); test: Activity of human CYP1A2 expressed in microsomes isolated from baculovirus infected insect cell assessed as enzyme-mediated 2-mercapto-3-(4-((6-methoxy-1-methyl-1H-benzo[d]imidazol-2-yl)methoxy)phenyl)propanoic acid formation at 20 uM after 2 hrs by radio-HPLC/LC-MS/MS analysis in presence of NADPH-generating system; type: ADME; in short: as §1
T2 sequence (P05177 whole entry): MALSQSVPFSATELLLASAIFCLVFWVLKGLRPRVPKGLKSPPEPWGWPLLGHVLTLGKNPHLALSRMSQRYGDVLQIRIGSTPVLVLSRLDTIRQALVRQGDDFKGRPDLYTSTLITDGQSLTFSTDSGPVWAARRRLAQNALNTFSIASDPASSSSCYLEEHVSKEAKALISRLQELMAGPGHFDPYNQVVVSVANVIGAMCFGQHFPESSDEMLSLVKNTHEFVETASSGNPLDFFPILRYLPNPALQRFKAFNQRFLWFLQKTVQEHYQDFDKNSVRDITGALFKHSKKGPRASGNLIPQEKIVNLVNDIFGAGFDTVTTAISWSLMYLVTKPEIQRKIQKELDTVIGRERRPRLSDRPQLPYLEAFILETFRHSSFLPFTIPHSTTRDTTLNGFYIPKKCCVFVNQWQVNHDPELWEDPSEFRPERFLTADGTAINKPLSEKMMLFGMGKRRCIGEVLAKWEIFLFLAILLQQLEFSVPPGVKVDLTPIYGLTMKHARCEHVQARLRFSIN

[2] = Drug metabolism in monkey hepatocytes assessed as formation of 3-(4-((6-methoxy-1-methyl-1H-benzo[d]imidazol-2-yl)methoxy)phenyl)-2-(methylthio)propanamide at 30 uM after 3 hrs by radio-HPLC/LC-MS/MS analysis in presence of NADPH-generating system/SAM; conditions: cynomolgus monkey
Liver microsome = test: Drug metabolism in Sprague-Dawley rat liver microsomes assessed as formation of 5-(4-((6-hydroxy-1-methyl-1H-benzo[d]imidazol-2-yl)methoxy)benzyl)thiazolidine-2,4-dione at 20 uM after 2 hrs by radio-HPLC/LC-MS/MS analysis in presence of NADPH-generating system and NADPH-generating system/SAM; type: ADME
Cytochrome P450 2C19 [3] = target: T1, Cytochrome P450 2C19; test: (§2) Activity of human CYP2C19 expressed in microsomes isolated from baculovirus infected insect cell assessed as enzyme-mediated (2S,3S,4S,5R,6R)-6-((1-carboxy-2-(4-((6-methoxy-1-methyl-1H-benzo[d]imidazol-2-yl)methoxy)phenyl)ethylthio)carbonylamino)-3,4,5-trihydroxytetrahydro-2H-pyran-2-carboxylic acid formation at 20 uM after 2 hrs by radio-HPLC/LC-MS/MS analysis in presence of NADPH-generating system/SAM; type: ADME
Cytochrome P450 2D6 = Cytochrome P450 2D6 (Homo sapiens, UniProt P10635); test: as §2, with “CYP2D6” for “CYP2C19”; type: ADME
Cytochrome P450 2D6, sequence (P10635 whole entry): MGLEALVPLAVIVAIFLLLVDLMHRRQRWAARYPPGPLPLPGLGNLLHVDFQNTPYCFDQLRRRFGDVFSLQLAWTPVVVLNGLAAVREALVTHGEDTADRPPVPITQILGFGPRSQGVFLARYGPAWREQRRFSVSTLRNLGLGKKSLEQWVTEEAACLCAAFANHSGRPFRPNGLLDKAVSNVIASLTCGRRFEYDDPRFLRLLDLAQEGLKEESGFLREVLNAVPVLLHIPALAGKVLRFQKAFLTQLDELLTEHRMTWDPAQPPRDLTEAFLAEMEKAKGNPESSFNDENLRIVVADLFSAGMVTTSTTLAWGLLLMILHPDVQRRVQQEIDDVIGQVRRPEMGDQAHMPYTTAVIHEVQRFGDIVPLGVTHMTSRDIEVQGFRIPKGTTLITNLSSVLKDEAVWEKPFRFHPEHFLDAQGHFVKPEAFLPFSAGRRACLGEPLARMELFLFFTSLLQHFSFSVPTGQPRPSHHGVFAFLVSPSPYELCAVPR

[4] = Drug metabolism in rat hepatocytes assessed as formation of 3-(4-((6-methoxy-1-methyl-1H-benzo[d]imidazol-2-yl)methoxy)phenyl)-2-(methylsulfonyl)propanamide at 30 uM after 3 hrs by radio-HPLC/LC-MS/MS analysis in presence of NADPH-generating system/SAM; type: ADME, cell-based, Hepatocyte
[5] = target: T3, UDP-glucuronosyltransferase 1A9 (Homo sapiens, UniProt O60656); test: as §2, with “human UGT1A9” for “human CYP2C19”, “after 4” for “after 2”, “of UDPGA” for “of NADPH-generating system/SAM”; type: ADME
T3 sequence (O60656 whole entry): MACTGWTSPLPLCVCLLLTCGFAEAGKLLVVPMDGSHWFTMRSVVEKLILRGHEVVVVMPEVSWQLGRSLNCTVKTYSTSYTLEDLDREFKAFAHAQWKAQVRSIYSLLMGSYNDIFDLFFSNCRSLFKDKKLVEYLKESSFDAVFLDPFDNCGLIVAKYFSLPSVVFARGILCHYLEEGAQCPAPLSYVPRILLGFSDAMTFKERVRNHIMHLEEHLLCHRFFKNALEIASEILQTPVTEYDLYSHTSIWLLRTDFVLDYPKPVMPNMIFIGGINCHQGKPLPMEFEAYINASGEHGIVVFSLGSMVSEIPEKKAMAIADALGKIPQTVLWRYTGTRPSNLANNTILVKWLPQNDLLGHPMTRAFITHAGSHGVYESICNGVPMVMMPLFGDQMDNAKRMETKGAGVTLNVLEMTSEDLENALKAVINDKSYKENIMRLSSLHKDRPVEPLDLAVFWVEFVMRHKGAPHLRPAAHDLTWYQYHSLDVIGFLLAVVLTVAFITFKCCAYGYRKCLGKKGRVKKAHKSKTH

| Drug metabolism (Cytochrome P450 2C19 [1]) | Drug metabolism (Cytochrome P450 1A2) | Drug metabolism [2] | Drug metabolism (Liver microsome) | Drug metabolism (Cytochrome P450 2C19 [3]) | Drug metabolism (Cytochrome P450 2D6) | Drug metabolism [4] | Drug metabolism [5] | Structure (SMILES) |
| --- | --- | --- | --- | --- | --- | --- | --- | --- |
| metabolite_detected | – | – | – | – | – | – | – | COc1ccc2nc(COc3ccc(CC(S)C(=O)O)cc3)n(C)c2c1 (stereo not drawn) |
| – | metabolite_detected | metabolite_detected | metabolite_detected | metabolite_not_detected | metabolite_not_detected | metabolite_detected | metabolite_not_detected | COc1ccc2nc(COc3ccc(C[14CH]4SC(=O)NC4=O)cc3)n(C)c2c1.Cl (racemic) |
